Compound activity deposited in PubChem BioAssay by several laboratories.
Only some compounds are listed: those with a hit (about 2.6% of all), similar ones and a draw of the others.
PGE2 EP2 inh: human EP2 receptor antagonists, primary screen, TR-FRET cAMP, C6 glioma cells. Prostaglandin E2 receptor EP2 subtype (Homo sapiens), P43116. inhibition, % at 25 µM. C6 glioma cells expressing human EP2; cells stimulated with saturating PGE2. actives 0.52% (n = 260,000). AID 1422, 2008;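 active = percent inhibition above 40 after rounding to a whole number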;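 note: rat C6 glioma host cells with rolipram phosphodiesterase inhibitor present; the protocol text gives 20 µM as final concentration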
Target sequence (P43116 whole entry, looked up): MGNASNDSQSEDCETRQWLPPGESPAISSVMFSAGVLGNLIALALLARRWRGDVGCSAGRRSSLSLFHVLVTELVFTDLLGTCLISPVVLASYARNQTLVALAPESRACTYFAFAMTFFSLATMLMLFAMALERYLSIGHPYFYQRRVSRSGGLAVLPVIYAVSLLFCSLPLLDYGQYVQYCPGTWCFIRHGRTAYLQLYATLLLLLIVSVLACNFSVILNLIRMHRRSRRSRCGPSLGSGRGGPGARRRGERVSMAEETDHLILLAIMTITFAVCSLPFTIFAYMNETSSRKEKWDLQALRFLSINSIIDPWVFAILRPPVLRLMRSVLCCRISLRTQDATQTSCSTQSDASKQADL
Exocytosis inh: LAMP-1 surface exposure blockers, TALL-104 cells – cell-based, flow cytometry, MLPCN library, primary screen; TALL-104 LAMP-1 surface exposure; cells stimulated with thapsigargin and PMA; inhibition, % at 10 µM; actives 0.66% (n = 360,000); AID 651702, 2012;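 active = inhibition above about 55%, limit read from the data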
T cell modulator: modulators of CD8 T cell-vesicle binding, primary screen, mouse 2C CD8+ T cells, flow cytometry. 2C CD8+ T cell-vesicle binding; hits give low values. response (vesicle binding), % at 7 µM. actives 0.068% (n = 330,000). AID 2052, 2009;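 active = response, share of CD8 T cells binding vesicles, and their 90th percentile fluorescence all below set limits, cut at about 80% in these data, passing the limit was not always enough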;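 note: values below 100% mean blocked vesicle binding to the CD8+ T cells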
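Assay system: 2C TCR transgenic mouse naive CD8+ T cells, MACS-purified | Read-out: CD8+ gate FL2 mean fluorescence as % of same-row positive control | Signal: High-throughput flow cytometry with anti-B7-1 and anti-CD8 staining | Timing: Binding step 1.5 h, 37 °C, antibody labelling 20 min, ice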
MC4R barr agon: MC4R agonists recruiting beta-arrestin, primary screen, cell-based, luminescence, agonist arm of biased-ligand search; Melanocortin receptor 4 (Homo sapiens), P32245; U2OS MC4R beta-arrestin complementation; percent of melanotan II response, DMSO zero; activation, % at 8.9 µM; actives 0.98% (n = 360,000); AID 540308, 2011;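 active = activation above a per-plate cutoff, the mean activation of sample wells on that plate plus 3 SD, cut at about 8% in these data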
Target sequence (P32245 whole entry, looked up): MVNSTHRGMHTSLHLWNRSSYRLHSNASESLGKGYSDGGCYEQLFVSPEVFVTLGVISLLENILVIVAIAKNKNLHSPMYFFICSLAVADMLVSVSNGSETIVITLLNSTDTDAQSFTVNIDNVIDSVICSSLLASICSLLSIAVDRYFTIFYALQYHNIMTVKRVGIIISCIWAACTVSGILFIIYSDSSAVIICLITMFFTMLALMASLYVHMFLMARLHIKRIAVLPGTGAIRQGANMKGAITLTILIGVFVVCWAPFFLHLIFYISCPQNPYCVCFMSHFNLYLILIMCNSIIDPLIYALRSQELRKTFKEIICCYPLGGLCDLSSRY
EP2 mod: EP2 receptor modulators, cAMP readout, primary screen, cell-based, HTRF cAMP, PGE2 stimulation; Prostaglandin E2 receptor EP2 subtype (Homo sapiens), P43116; EP2-expressing cells, cAMP HTRF FRET, PGE2 co-stimulation; induction, % at 25 µM; actives 0.83% (n = 260,000);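 active = compounds whose cAMP rise, as percent of the full-agonist control response, exceeds 60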;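 note: rat C6 glioma line stably carrying human EP2 under a CMV promoter; the protocol text gives 20 µM as final concentration; 100% = response of wells given 1 µM PGE2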
MC4R antag cAMP: MC4R antagonists of cAMP signaling, primary screen, cell-based, TR-FRET, antagonist arm of biased-ligand search. Melanocortin receptor 4 (Homo sapiens), P32245. MC4R-expressing cells, MTII-stimulated cAMP, LANCE TR-FRET. inhibition, % at 6.5 µM. actives 0.48% (n = 360,000). AID 540295, 2011;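 active = inhibition above its plate's cutoff, the mean of tested wells on that plate plus 3 SD, cut at about 29% in these data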;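 note: 0% = Melanotan II alone and 100% = Melanotan II plus saturating MCL0020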
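material = U2OS cells stably expressing human melanocortin 4 receptor (MC4R) | also added = Melanotan II challenge | dosing = single nominal compound dose of 6.5 µM | detection = TR-FRET with Eu-cAMP and labeled anti-cAMP, 671 nm | replication = singlicate | timing = compound 30 min, challenge 1 h, detection 1 h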
MC4R barr ag: MC4R beta-arrestin agonists, retest, confirmation, cell-based, luminescence, U2OS | activation, % at 8.9 µM | shares compounds with MC4R barr agon | actives 31% (n = 2,400) | U2OS MC4R beta-arrestin recruitment; scaled DMSO 0%, Melanotan II 100%;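 active = mean activation across replicates above the hit cutoff set in the earlier primary screen, cut at about 8% in these data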
MOR DOR agonist: agonists of MOR-DOR heterodimerization, counter-screen for MC4R biased agonist project, cell-based, luminescence; shares compounds with MC4R barr agon; U2OS PathHunter beta-arrestin, beta-gal luminescence; percent of deltorphin B response, DMSO zero; activation, % at 9.2 µM; actives 5.8% (n = 2,400); AID 602194, 2012;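 active = mean activation across replicates exceeds the hit threshold derived in the earlier primary screen, cut at about 18% in these data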;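 note: 100% = deltorphin B at 0.9 µM final and 0% = DMSO alone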
Starred values were filed as active, the others as inactive.

`CCn1c(COc2ccc3c(c2)OCO3)nnc1SCC(=O)c1ccc(Cl)cc1` gave PGE2 EP2 inh 19.7, Exocytosis inh -5.6, T cell modulator 167.6, MC4R barr agon 9.9*, EP2 mod 16.3, MC4R antag cAMP -7.3, MC4R barr ag 1.7 and MOR DOR agonist 3.9.
For O=C(COc1ccc2ccc(=O)oc2c1)Nc1ccc(N2CCCCC2)cc1 the results were Exocytosis inh 2.9, T cell modulator 476.0, MC4R barr agon 16.1*, MC4R antag cAMP 4.8, MC4R barr ag 9.1* and MOR DOR agonist 9.0.
COc1ccc(N2CCN(c3ccc(NC(=O)c4ccc5c(c4)OCO5)cc3C#N)CC2)cc1 was read as PGE2 EP2 inh 17.4, Exocytosis inh -3.2, T cell modulator 315.4, MC4R barr agon 0.3, EP2 mod 8.4 and MC4R antag cAMP 16.8.
FC(F)(F)c1cccc(NC(=S)NC(c2ccccc2)c2ccccc2)c1 was read as PGE2 EP2 inh 4.3, Exocytosis inh 5.9, T cell modulator 449.1, MC4R barr agon 10.3*, EP2 mod 14.9, MC4R antag cAMP 10.5, MC4R barr ag 5.6 and MOR DOR agonist 10.4.
`CCOC(=O)C1=CCN(S(=O)(=O)c2ccccc2C)C1c1cccc(Br)c1` (stereo not drawn) gave Exocytosis inh 0.2.
`O=C1c2ccccc2C(O)(c2ncc[nH]2)N1C1CCCCC1` (stereo not drawn) gave PGE2 EP2 inh 9.5, Exocytosis inh -3.7, T cell modulator 300.6, MC4R barr agon -0.2, EP2 mod 36.7 and MC4R antag cAMP 1.5.
For CC(C)(C)NC(=O)C1(N2C(=O)c3ccccc3C2=O)CCCC1 the results were Exocytosis inh 0.0, MC4R barr agon 0.0 and MC4R antag cAMP -3.9.
For Cc1c(CCOC(=O)c2ccc(Cl)cc2Cl)sc[n+]1CC(=O)c1ccc(Br)cc1 the results were Exocytosis inh 8.5, T cell modulator 309.9, MC4R barr agon 27.7*, MC4R antag cAMP 8.2, MC4R barr ag 23.0* and MOR DOR agonist 23.0*.
`COc1ccc(NC(=O)c2ccccc2NC(=O)c2ccccc2)cc1` gave Exocytosis inh -1.2, T cell modulator 302.4, MC4R barr agon 9.6*, MC4R antag cAMP 2.6, MC4R barr ag 2.4 and MOR DOR agonist 4.8.
For Cc1cccc(NC(=O)C2(C)CC3c4ccccc4C2c2ccccc23)c1 (stereo not drawn) the results were PGE2 EP2 inh -5.3, Exocytosis inh -0.8, T cell modulator 238.6, MC4R barr agon 16.9*, EP2 mod 39.9, MC4R antag cAMP -1.6, MC4R barr ag 4.2 and MOR DOR agonist 7.7.
Screening Cc1ccc(Cn2cccc2/C=N/NC(=S)Nc2ccc(C)cc2)cc1 returned PGE2 EP2 inh 14.5, Exocytosis inh -1.8, T cell modulator 310.6, MC4R barr agon 20.8*, EP2 mod 31.2, MC4R antag cAMP 9.2, MC4R barr ag 8.8* and MOR DOR agonist 6.0.
Screening O=C1CN(C(=O)COC(=O)/C=C/c2ccc(OC(F)F)cc2)c2ccccc2N1 returned PGE2 EP2 inh 12.0, Exocytosis inh -4.7, T cell modulator 186.3, MC4R barr agon 11.3*, EP2 mod -1.8, MC4R antag cAMP -5.5, MC4R barr ag -0.9 and MOR DOR agonist 2.7.
`Cc1ccc(Cl)cc1NC(=O)c1ccccc1OCC(=O)Nc1ccc(Cl)cc1` gave PGE2 EP2 inh 5.2, Exocytosis inh -0.9, T cell modulator 211.0, MC4R barr agon 15.2*, EP2 mod -7.4, MC4R antag cAMP 23.1, MC4R barr ag 8.2* and MOR DOR agonist 8.3.
CCOc1ccc(-n2nc3c(=O)[nH]nc(C)c3c2C)cc1 was read as PGE2 EP2 inh 6.8, Exocytosis inh -2.1, T cell modulator 389.0, MC4R barr agon -1.6, EP2 mod 28.9 and MC4R antag cAMP 4.0.
For COC(=O)c1ccccc1NC(=S)NC(=O)COc1ccc(C(C)C)cc1 the results were PGE2 EP2 inh 12.7, Exocytosis inh -4.5, T cell modulator 366.7, MC4R barr agon 1.5, EP2 mod -20.9 and MC4R antag cAMP 1.0.
Cc1ccc(S(=O)(=O)N2CCN(CCNC(=O)C(=O)Nc3ccc(F)cc3)CC2)cc1 was read as Exocytosis inh 0.7, T cell modulator 230.4, MC4R barr agon 13.8*, MC4R antag cAMP 24.1, MC4R barr ag 0.0 and MOR DOR agonist 5.7.
Screening c1ccc(-c2csc3ncnc(NCc4ccccn4)c23)cc1 returned PGE2 EP2 inh 6.0, Exocytosis inh 23.1, T cell modulator 92.8, MC4R barr agon 11.2*, EP2 mod -22.4, MC4R antag cAMP -13.6, MC4R barr ag 3.7 and MOR DOR agonist 3.2.
For O=C(Nc1ccccc1OC(F)F)c1ccc(S(=O)(=O)N2CCCC2)cc1 the results were Exocytosis inh 2.7, T cell modulator 585.1, MC4R barr agon 1.2 and MC4R antag cAMP 6.4.
Screening CC(=O)Oc1ccc2c(c1)CCC1C2CC[C@@]2(C)C1C[C@@H](OC(C)=O)[C@@H]2OC(C)=O (stereo partly drawn) returned PGE2 EP2 inh 17.9 and EP2 mod -32.5.
For CCC(c1nnnn1C1CCCCC1)N(Cc1ccccc1)Cc1cc2cc(C)c(C)cc2[nH]c1=O (stereo not drawn) the results were PGE2 EP2 inh 7.3 and EP2 mod 59.2.
CN(C)c1ccc(/C=C2\SC(=S)N(Nc3ncc(C(F)(F)F)cc3Cl)C2=O)cc1 was read as PGE2 EP2 inh 4.6, Exocytosis inh 1.1, T cell modulator 595.4, MC4R barr agon 1.9, EP2 mod 3.0 and MC4R antag cAMP 0.5.
